Shown are actives, neighbours in structure and some others; about 2.2% of the full set was active somewhere.
PPC-1+TRAIL kill = kills PPC-1 cancer cells in the presence of TRAIL; PPC-1 cells + TRAIL, ATPLite viability luminescence; cell killing (% activity), % at 4 µM or 5 µM; 220,000 compounds, 0.41% hits; AID 1443;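 active means cell killing above 50% in the first pass at 4 µM, then a duplicate retest at 5 µM averaging 50% or more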;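 further: plate controls were cells with TRAIL plus DMSO for no effect and medium-only wells lacking cells for full effect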
STAT3 blocker = STAT3 signaling inhibition | U3A cells, IL-6 STAT3-luciferase reporter, luminescence; host cell line lacks STAT1 | inhibition, % at 5.5 µM | 190,000 compounds, 0.89% hits | AID 862;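 active means inhibition above the mean inhibition across all screened compounds plus 3 SD, cut at about 44% in these data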;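 further: 0% = DMSO only wells and 100% = 100 µM nifuroxazide control wells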
FLuc act counter = firefly luciferase counter-screen for stimulation assays. 200,000 tested, under 10 active. activation factor at 10 µM. ATPlite luciferase biochemical, luminescence, 10 min; 0 = ATP-free wells, 1 = DMSO control. P08659;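 active means luciferase activation factor, scaled between plate controls, of at least 2 with compound at 10 µM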
Target sequence (P08659 whole entry, looked up): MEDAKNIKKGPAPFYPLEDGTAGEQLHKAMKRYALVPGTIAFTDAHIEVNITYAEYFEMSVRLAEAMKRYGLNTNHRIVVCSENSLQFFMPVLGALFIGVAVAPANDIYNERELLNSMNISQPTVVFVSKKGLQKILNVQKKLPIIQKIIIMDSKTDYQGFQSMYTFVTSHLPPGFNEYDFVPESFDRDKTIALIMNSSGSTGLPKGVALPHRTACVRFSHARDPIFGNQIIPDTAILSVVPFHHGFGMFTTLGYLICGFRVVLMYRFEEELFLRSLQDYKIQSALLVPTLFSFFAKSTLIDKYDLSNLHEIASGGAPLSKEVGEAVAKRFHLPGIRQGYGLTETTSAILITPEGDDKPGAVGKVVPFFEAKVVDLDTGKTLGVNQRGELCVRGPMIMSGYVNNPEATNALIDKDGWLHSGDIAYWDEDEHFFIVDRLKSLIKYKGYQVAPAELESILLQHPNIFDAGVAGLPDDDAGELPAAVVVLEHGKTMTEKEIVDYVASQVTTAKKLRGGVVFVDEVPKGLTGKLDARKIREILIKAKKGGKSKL
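Material: Luciferase/luciferin reagent mix | Doses: Test compounds dosed from 2 mM stocks in 100% DMSO | Timing: 10 min incubation after luciferase reagent addition, room temperature | Measured by: Luminescence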
HSP90 refold inh = inhibitors of HSP90 luciferase refolding in rabbit reticulocyte lysate; inhibition, % at 5.6 µM; AID 1789; luciferase refolding luminescence, 3 h; 290,000 compounds, 0.91% hits;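 active means inhibition above the screen-wide mean plus 3 SD, computed separately per campaign, cut at about 16% in these data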;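 further: 0% = DMSO wells and 100% = 60 µM geldanamycin wells; inhibitors lower the luminescence because luciferase stays unfolded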
FLuc inh counter = Photinus pyralis luciferase inhibition counter-screen. ATPLite firefly luciferase biochemical luminescence, 10 min. 200,000 compounds, 1.5% hits. inhibition, % at 10 µM. P08659. AID 1006;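 active means inhibition above about 50% when tested at 10 µM, limit read from the data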
C8 TRAIL sens = caspase-8 TRAIL sensitization; 360,000 compounds, 1% hits; inhibition (viability loss, TRAIL sensitization), % at 10 µM; NB7+C8 cells + TRAIL, ATPlite viability luminescence;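 active means compounds causing at least 50% loss of cell viability in the single-dose screen, relative to plate controls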
* = called active by the depositor.

Results for COc1cccc(-c2c(-c3ccccc3OC)ncn2Cc2cccc(-c3ccccc3)c2)c1 ?
C8 TRAIL sens: -6

Results for COc1cccc(N2C(N)=NC(N)=NC2(C)C)c1 ?
PPC-1+TRAIL kill: 26; STAT3 blocker: 11; FLuc act counter: 1; HSP90 refold inh: 2; FLuc inh counter: 4; C8 TRAIL sens: 85*

What do the screens show for `CCCCn1c(NS(=O)(=O)c2ccc(C)cc2)c(S(=O)(=O)c2ccccc2)c2nc3ccccc3nc21`?
PPC-1+TRAIL kill: 10; STAT3 blocker: -7; FLuc act counter: 1.1; HSP90 refold inh: 2; FLuc inh counter: -11; C8 TRAIL sens: 78*

What do the screens show for `CC(=Nc1ccc(O)cc1)c1sc2ccccc2c1O`?
PPC-1+TRAIL kill: -14; STAT3 blocker: 18; FLuc act counter: 0.5; HSP90 refold inh: -3; FLuc inh counter: 48; C8 TRAIL sens: 21

How did O=C(NCc1ccc(Cl)cc1)N1CCN(C(=O)c2ccccc2)CC1 do in these assays?
C8 TRAIL sens: 21

How did O=C1OC(Nc2nc(-c3ccc(F)cc3)cs2)c2ccccc21 (configuration not stated) do in these assays?
HSP90 refold inh: -1; C8 TRAIL sens: 16

Results for COc1ccc(C)cc1S(=O)(=O)N1CCCC(C(=O)NCc2ccccn2)C1 (configuration not stated) ?
HSP90 refold inh: -2; C8 TRAIL sens: 4

Results for CCN(C(=O)COC(=O)c1c(NC(C)=O)sc(C)c1C)c1c(N)n(Cc2ccccc2)c(=O)[nH]c1=O ?
C8 TRAIL sens: 28

Results for CCc1ccc(-c2cn3c(n2)SCC3)cc1 ?
PPC-1+TRAIL kill: 31; STAT3 blocker: 26; FLuc act counter: 0.4; HSP90 refold inh: 4; FLuc inh counter: 64*; C8 TRAIL sens: 29

What do the screens show for `COc1ccc(C(=O)c2no[n+]([O-])c2C(=O)c2ccc(OC)cc2)cc1`?
PPC-1+TRAIL kill: 19; STAT3 blocker: 11; FLuc act counter: 1.1; HSP90 refold inh: 5; FLuc inh counter: -8; C8 TRAIL sens: 93*

What do the screens show for `COc1cccc(OC)c1C(=O)OCc1c(-c2ccccc2)ncc2ccccc12`?
C8 TRAIL sens: -16

What do the screens show for `CCOc1ccc(S(=O)(=O)n2nc(C)cc2C)cc1`?
HSP90 refold inh: -1; C8 TRAIL sens: 2

What do the screens show for `Cc1nnc(NC(=O)c2nc(S(=O)(=O)Cc3ccccc3C)ncc2Cl)s1`?
HSP90 refold inh: 1; C8 TRAIL sens: 97*

What do the screens show for `COc1ccccc1-c1cc2nc(-c3ccccc3)cc(N3CCN(C(=O)c4ccco4)CC3)n2n1`?
C8 TRAIL sens: 75*

How did COc1ccc(CNc2nc3ccccc3s2)cc1OC do in these assays?
HSP90 refold inh: -4; C8 TRAIL sens: 2

How did COc1ccc(CC(NC(C)=O)C(=O)NC2CCN(S(=O)(=O)c3ccccc3)CC2)c(OC)c1 (configuration not stated) do in these assays?
HSP90 refold inh: 17*; C8 TRAIL sens: 6

Results for COc1cc(CNCCO)ccc1OCCc1ccccc1 ?
HSP90 refold inh: 1; C8 TRAIL sens: 9

How did COc1ccc(O)c(/C=N/NC(=S)Nc2cccnc2)c1 do in these assays?
PPC-1+TRAIL kill: 48; STAT3 blocker: 21; FLuc act counter: 0.6; HSP90 refold inh: -1; FLuc inh counter: 36; C8 TRAIL sens: 65*

Results for CCCCN(Cc1ccccc1)S(=O)(=O)c1cc(Br)cc2c1N(C(C)=O)C(C)C2 (configuration not stated) ?
PPC-1+TRAIL kill: 19; STAT3 blocker: 11; FLuc act counter: 1.1; HSP90 refold inh: -1; FLuc inh counter: -8; C8 TRAIL sens: 7

Results for CC1CCN(CCc2nc3cc(NC(=O)COc4ccc([N+](=O)[O-])cc4)ccc3n2C)CC1 ?
HSP90 refold inh: -1; C8 TRAIL sens: 14

How did CN1/C(=C\C(=O)c2cccnc2)Sc2ccccc21 do in these assays?
PPC-1+TRAIL kill: 16; STAT3 blocker: 6; FLuc act counter: 0.5; HSP90 refold inh: 3; FLuc inh counter: 55*; C8 TRAIL sens: 19

What do the screens show for `COc1cccc(C(=O)Nc2ccc3c(c2)OCO3)c1OC`?
HSP90 refold inh: 2; C8 TRAIL sens: 29

What do the screens show for `COc1ccc(-c2nc3ccccc3n2OCC(=O)O)cc1`?
PPC-1+TRAIL kill: 47; STAT3 blocker: 20; FLuc act counter: 0.3; HSP90 refold inh: 2; FLuc inh counter: 72*; C8 TRAIL sens: 40

Results for O=C(Nc1cccc(-c2ccc(N3CCCCC3)nn2)c1)c1ccco1 ?
C8 TRAIL sens: 81*

How did CNc1ncnc(Sc2nc(N)nc3nc[nH]c23)c1[N+](=O)[O-] do in these assays?
C8 TRAIL sens: 74*

How did O=C(Cn1ncc(Cl)c(Cl)c1=O)N1CCc2ccccc21 do in these assays?
PPC-1+TRAIL kill: 31; STAT3 blocker: 13; FLuc act counter: 1; HSP90 refold inh: 1; FLuc inh counter: 5; C8 TRAIL sens: 96*

What do the screens show for `c1ccc(-c2nnc3sc(CN4CCC5(CC4)OCCO5)cn23)cc1`?
PPC-1+TRAIL kill: 5; STAT3 blocker: 2; FLuc act counter: 1.1; HSP90 refold inh: 3; FLuc inh counter: -7; C8 TRAIL sens: 65*

What do the screens show for `Cc1ccc(S(=O)(=O)N2CC3C(=O)C[C@@H](c4ccccc4)N(S(=O)(=O)c4ccccc4Cl)C3CC2c2ccccc2)cc1` (some centres not stated)?
C8 TRAIL sens: 2

What do the screens show for `Cc1ccc(/C(N)=N/OC(=O)C23CC4CC(CC(C4)C2)C3)cc1`?
PPC-1+TRAIL kill: 25; STAT3 blocker: -4; FLuc act counter: 0.9; HSP90 refold inh: 0; FLuc inh counter: 10; C8 TRAIL sens: 88*

Results for Cc1cc(C)nc(Nc2nc(C(N)c3ccccc3)cs2)n1 (configuration not stated) ?
C8 TRAIL sens: 28

Results for CC(/C=N/NC(=O)c1n[nH]c2c1CCC2)=C\c1ccccc1 ?
PPC-1+TRAIL kill: 20; STAT3 blocker: -32; FLuc act counter: 0.5; HSP90 refold inh: 1; FLuc inh counter: 53*; C8 TRAIL sens: 47*

How did FC(F)(F)c1cnc(-c2cnc(-c3ccncc3)nc2)c(Cl)c1 do in these assays?
PPC-1+TRAIL kill: 13; STAT3 blocker: 21; FLuc act counter: 0.9; HSP90 refold inh: -1; FLuc inh counter: 13; C8 TRAIL sens: 16

How did O=C(c1ccncc1)N1CCN(S(=O)(=O)c2ccc3ccccc3c2)CC1 do in these assays?
HSP90 refold inh: 0; C8 TRAIL sens: 3

Results for O=C1C=C(Nc2ccccc2)c2ccccc2C1=O ?
PPC-1+TRAIL kill: 2; STAT3 blocker: -25; FLuc act counter: 1; HSP90 refold inh: 17*; FLuc inh counter: -1; C8 TRAIL sens: 34

How did Cc1cc(=O)[nH]c2c1c(C)nn2C1CCOC(C)(C)C1 (configuration not stated) do in these assays?
PPC-1+TRAIL kill: 27; STAT3 blocker: -8; FLuc act counter: 1; HSP90 refold inh: -5; FLuc inh counter: 0; C8 TRAIL sens: -15

Screens: PubChem, several laboratories
